A selection: hits, their analogues and other compounds. The true share with any hit is near 8.2%.
HePTP inhibitor: inhibitors of human HePTP phosphatase, primary screen, biochemical, absorbance, leukemia target; Tyrosine-protein phosphatase non-receptor type 7 (Homo sapiens), P35236; recombinant HePTP phosphatase activity, OD absorbance; inhibition, % at 20 µM; hit rate 0.64% among 110,000; in the data active = inhibition above about 50%;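 note: plate controls were vehicle for no effect and reference inhibitor for full effect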
Target sequence (P35236 whole entry, looked up): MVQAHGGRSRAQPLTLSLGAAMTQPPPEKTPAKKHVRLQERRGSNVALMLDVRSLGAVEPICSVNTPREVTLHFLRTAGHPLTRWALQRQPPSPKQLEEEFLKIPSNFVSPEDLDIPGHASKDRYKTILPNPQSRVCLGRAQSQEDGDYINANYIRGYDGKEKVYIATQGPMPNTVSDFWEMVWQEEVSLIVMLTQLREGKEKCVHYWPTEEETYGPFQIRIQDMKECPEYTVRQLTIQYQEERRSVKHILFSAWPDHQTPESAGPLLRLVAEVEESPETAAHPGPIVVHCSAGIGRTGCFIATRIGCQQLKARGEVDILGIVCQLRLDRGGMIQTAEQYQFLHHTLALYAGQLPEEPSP
SF1 activator: activators of human SF-1, primary screen, cell-based, CHO-K1, Gal4-SF-1 LBD, luciferase luminescence | Steroidogenic factor 1 (Homo sapiens), Q13285 | CHO-K1 Gal4-SF-1 LBD luciferase reporter; % increase over DMSO SF-1-specific signal | activation, % at 10 µM | hit rate 1.9% among 65,000;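 active = activation above the mean activation of all tested compounds plus 3 SD, cut at about 50% in these data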
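Material: Transient Gal4-SF-1 LBD reporter, CHO-K1 | Input: 4,000 cells/well | Dosing: One dose, 10 µM compound, 1% DMSO | Incubation: 20 h compound treatment, 37 °C | Detection: SteadyLite luciferase luminescence | Evaluation: Percent activation relative to DMSO median and mock-transfected background | Benchmarks: DMSO-treated SF-1-transfected cells as negative, DMSO-treated mock-transfected cells lacking SF-1 as background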
M1 antag: antagonists of rat M1 muscarinic receptor. CHO-M1 cells, Fluo-4 calcium, ACh EC80 antagonist mode; hits give low values. Muscarinic acetylcholine receptor M1 (Rattus norvegicus), P08482. hit rate 3.4% among 64,000. AID 628, 2007. B-score at 10 µM;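 active = calcium fluorescence response, raw or row-and-column corrected B-score, differing from the plate sample mean either way at a set confidence level, mostly lower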
RORa activator: activators of orphan receptor RORA, primary screen, cell-based, luminescence; Nuclear receptor ROR-alpha (Homo sapiens), P35398; CHO-K1 Gal4-RORA LBD luciferase reporter; percent increase over mock-subtracted basal signal; activation, % at 10 µM; hit rate 1.5% among 65,000;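 active = activation above the mean of all tested compounds plus 3 SD, cut at about 49% in these data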;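 note: 0% = DMSO-treated RORA cells and 100% = added signal equal to DMSO minus mock-transfected cells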
M1 ag: M1 muscarinic receptor agonists, primary screen, CHO-M1 cells, Fluo-4 calcium, agonist mode; AID 626, 2007; Muscarinic acetylcholine receptor M1; B-score at 10 µM; Fluo-4 calcium fluorescence; hits give high values; hit rate 3% among 64,000;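 active = fluorescence rise, raw or as B-score row- and column-corrected plate score, outside the 99.7% band of its plate's samples, either direction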
D1 mod: D1 CRE-luciferase signal change, two-sided – cell-based, HEK293 D1, dopamine EC30, D1 allosteric modulator project, primary screen; D(1A) dopamine receptor (Homo sapiens), P21728; dopamine EC30 potentiation; actives deviate in either direction; B-score at 10 µM; hit rate 5.9% among 58,000; AID 641, 2007;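 active = luminescence count or its row- and column-corrected plate score outside the 99.7% band of the plate's sample wells, on either side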
Numbers without * were called inactive.

What do the screens show for `COc1cc(/C=c2\sc3nc4ccccc4n3c2=O)cc(Cl)c1OCc1ccccc1Cl`?
HePTP inhibitor: 6

Results for CC(=O)Oc1c(C(C)C)cc(N(C(C)=O)c2ccccc2)cc1C(C)C ?
HePTP inhibitor: -2

What do the screens show for `O=C(O)C1Nc2c(cccc2[N+](=O)[O-])C2C=CCC12` (stereo not given)?
HePTP inhibitor: 104*

How did CCOC(=O)c1cccc(NC(=O)CS(=O)(=O)Cc2nc(-c3cccc(OC)c3)oc2C)c1 do in these assays?
HePTP inhibitor: -1; SF1 activator: -4; M1 antag: -0.95; RORa activator: 15; M1 ag: 1.2; D1 mod: 2.1

Results for Cc1ccc(-c2[nH]nc3c2C(c2cccnc2)C(C#N)=C(N)O3)cc1 (stereo not given) ?
HePTP inhibitor: -1; SF1 activator: -4; M1 antag: 0.097; RORa activator: -1; M1 ag: -0.24; D1 mod: 14*

What do the screens show for `O=C(NCc1ccccc1)NC1CCCCC1`?
HePTP inhibitor: 2; SF1 activator: 28; M1 antag: 0.49; RORa activator: 38; M1 ag: -1.4; D1 mod: -0.6

Results for CCCn1c(SCC(=O)N2CCN(c3ccccc3)CC2)nc2ccccc2c1=O ?
HePTP inhibitor: -4; SF1 activator: 6; M1 antag: 1.9*; RORa activator: -2; M1 ag: 0.91; D1 mod: -1.1

Results for Cn1c(CN2CCCCC2)c(C#N)c2ccccc21 ?
HePTP inhibitor: -6; SF1 activator: 5; M1 antag: 0.012; RORa activator: -5; M1 ag: 0.99; D1 mod: -2.2*

Results for CCOC(=O)C1=C(C)N=c2s/c(=C\c3cc(Br)ccc3OC(C)=O)c(=O)n2C1c1ccccc1 (stereo not given) ?
HePTP inhibitor: 5

What do the screens show for `CCCCCCSc1nc2c(c(=O)[nH]c(=O)n2C)n1C`?
HePTP inhibitor: 7; SF1 activator: 11; M1 antag: -0.28; RORa activator: -6; M1 ag: -0.046; D1 mod: 2.1

What do the screens show for `O=C(NC(=S)Nc1ccc2oc(-c3ccccc3)nc2c1)c1ccccc1`?
HePTP inhibitor: 103*

What do the screens show for `Cc1ccc2c(c1)c(N=Nc1nnc3c(n1)[nH]c1ccccc13)c(O)n2C`?
HePTP inhibitor: 87*

How did Cc1sc2nc(NC(=O)c3ccccc3)sc(=O)c2c1C do in these assays?
HePTP inhibitor: -2

How did c1ccc2c(c1)N1CCN=C1N2CCN1CCCCC1 do in these assays?
HePTP inhibitor: 7; SF1 activator: -1; M1 antag: -0.82; RORa activator: -14; M1 ag: 0.12; D1 mod: 1

What do the screens show for `O=C(NCCCN1CCN(c2ccccc2F)CC1)Nc1ccc(F)cc1`?
HePTP inhibitor: -4; SF1 activator: 8; M1 antag: -0.74; RORa activator: -14; M1 ag: -0.56; D1 mod: -0.6

What do the screens show for `COc1ccc(OCCSc2ncccn2)cc1`?
HePTP inhibitor: 6; SF1 activator: 56*; M1 antag: 0.47; RORa activator: 14; M1 ag: 0.69; D1 mod: -1.4

What do the screens show for `CCc1nnc(NC(=O)CSc2nc3c(cc2C#N)CCCC3)s1`?
HePTP inhibitor: 0; SF1 activator: 78*; M1 antag: 0.45; RORa activator: 48; M1 ag: -0.21; D1 mod: -0.77

What do the screens show for `O=C(OCc1ccc2c(c1)OCO2)c1ccc(S(=O)(=O)N2CCCCC2)cc1`?
HePTP inhibitor: 2; SF1 activator: 7; M1 antag: -0.11; RORa activator: 18; M1 ag: 0.57; D1 mod: 0.61

How did COc1ccc(C2C(C(=O)N3CCN(c4ccccn4)CC3)CC(=O)N2c2ccc(OC)cc2)cc1 (stereo not given) do in these assays?
HePTP inhibitor: 8; SF1 activator: -6; M1 antag: -0.34; RORa activator: -1; M1 ag: 1.1; D1 mod: -3.1*

Results for COC(=O)Cc1cc(=O)[nH]c(Nc2nc3ccccc3o2)n1 ?
HePTP inhibitor: 7; SF1 activator: 1; M1 antag: -0.12; RORa activator: 11; M1 ag: 1.9; D1 mod: 1.3

How did CC1CCN(S(=O)(=O)c2ccc(NC(=O)Cn3nnc(-c4ccccc4F)n3)cc2)CC1 do in these assays?
HePTP inhibitor: -11; SF1 activator: 11; RORa activator: 53*; D1 mod: 0.28

Results for Cc1nn(-c2ccccc2)c(=S)n1-c1ccccc1 ?
HePTP inhibitor: -1; SF1 activator: -2; M1 antag: 0.0041; RORa activator: -11; M1 ag: -0.29; D1 mod: -0.27

How did CCC(=O)Nc1cc(-c2nn(C)c(=O)c3ccccc23)ccc1OC do in these assays?
HePTP inhibitor: -7; SF1 activator: -8; M1 antag: -0.29; RORa activator: 0; M1 ag: 0.14; D1 mod: 3.3

What do the screens show for `C=CCNC(=O)c1ccc(-c2ccc([N+](=O)[O-])cc2C)o1`?
HePTP inhibitor: 8

Results for COC(=O)c1c(N)n(-c2ccc(NC(C)=O)cc2)c2nc3ccccc3nc12 ?
HePTP inhibitor: 6; SF1 activator: -25; M1 antag: -0.4; RORa activator: -1; M1 ag: 0.84; D1 mod: -0.06

Results for CCC(=O)n1nc(-c2ccccc2)nc1NCc1ccccc1 ?
HePTP inhibitor: -12; SF1 activator: -2; M1 antag: -0.046; RORa activator: 9; M1 ag: 0.4; D1 mod: 0.58

Results for Clc1ccc(-c2nnc(-c3ccco3)o2)cc1 ?
HePTP inhibitor: -14; SF1 activator: 35; M1 antag: -0.2; RORa activator: 50*; M1 ag: -0.62; D1 mod: -0.59

Results for O=C(CCOc1ccccc1)Nc1cccc([N+](=O)[O-])c1 ?
HePTP inhibitor: 92*

How did COc1ccc(-n2nc(C(=O)NCC(=O)N3CCN(c4ccccn4)CC3)c3ccccc3c2=O)cc1 do in these assays?
HePTP inhibitor: 3; SF1 activator: 60*; M1 antag: -0.042; RORa activator: 23; M1 ag: 1.2; D1 mod: -0.011

Results for CC1CCN(c2ncnc3c2cnn3-c2ccccc2)CC1 ?
HePTP inhibitor: 11; SF1 activator: 21; M1 antag: -1.1; RORa activator: 38; M1 ag: -0.22; D1 mod: -3*

Bioassay records from PubChem BioAssay.
